According to ChEMBL document CHEMBL3526035, “Role of the intestinal peptide transporter PEPT1 in oseltamivir absorption: in vitro and in vivo studies” (Drug Metab Dispos, 2012):
Where a SMILES comes first, the peptide text is derived from it. [ ]: non-standard residue; d: D form. Sar = CNCC(=O)O

What was measured:
[1] = Drug uptake in CHOK1 cells at 2 uM at pH 4 to 8 after 10 mins by HPLC coupled with radiodetection analysis; assay type: ADME, cell-based, Cricetulus griseus; details: chinese hamster, cho-k1, pH 4, 10 min
Method in brief: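 [3H]Gly-Sar at 2 μM in KH buffer over pH 4-8, incubated with CHO-K1 cells for 10 min at 37°C. Accumulated radioactivity in cell lysates counted and normalised to protein. Three independent experiments.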

[2] = biological target: T1, Solute carrier family 15 member 1 (Homo sapiens, UniProt P46059); assay: Drug uptake in CHOK1 cells expressing human PEPT1 by HPLC coupled with radiodetection analysis; assay type: ADME, cell-based; details: cho-k1, TDE = time-dependent effect
T1 sequence (P46059 whole entry): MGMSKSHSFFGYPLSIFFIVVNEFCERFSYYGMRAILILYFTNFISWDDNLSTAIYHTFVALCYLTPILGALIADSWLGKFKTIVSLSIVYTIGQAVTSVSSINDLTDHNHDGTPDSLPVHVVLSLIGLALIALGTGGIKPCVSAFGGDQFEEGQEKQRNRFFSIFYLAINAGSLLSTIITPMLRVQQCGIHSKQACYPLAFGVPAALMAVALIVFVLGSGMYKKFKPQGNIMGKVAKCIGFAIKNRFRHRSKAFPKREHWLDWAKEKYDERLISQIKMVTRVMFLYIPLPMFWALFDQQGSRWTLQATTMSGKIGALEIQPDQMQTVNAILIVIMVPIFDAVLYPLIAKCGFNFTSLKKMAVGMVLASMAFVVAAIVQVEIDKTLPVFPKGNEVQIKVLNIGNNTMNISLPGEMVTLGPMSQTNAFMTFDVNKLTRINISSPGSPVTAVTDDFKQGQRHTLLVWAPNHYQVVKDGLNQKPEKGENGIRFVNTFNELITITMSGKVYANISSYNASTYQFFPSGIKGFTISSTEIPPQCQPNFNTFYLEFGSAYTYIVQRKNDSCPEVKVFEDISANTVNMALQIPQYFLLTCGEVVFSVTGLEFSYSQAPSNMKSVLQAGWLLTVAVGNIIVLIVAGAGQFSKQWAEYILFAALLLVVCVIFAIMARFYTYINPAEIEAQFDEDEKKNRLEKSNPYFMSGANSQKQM
Method in brief: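 Accumulation of [14C]oseltamivir or its carboxylate in CHO-PEPT1 versus CHO-K1 cells. Conditions varied: KH buffer (with MES) or Hanks' balanced salt solution, pH 5 or 6 readjusted after substrate addition, 30 s to 15 min at 37°C. Uptake was quenched with ice-cold PBS-BSA, followed by Triton X-100 lysis, scintillation counting, and BCA protein normalization. HPLC-radiodetection checked ester stability.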

[3] = biological target: T1, Solute carrier family 15 member 1; assay: Drug uptake in CHOK1 cells expressing human PEPT1 at 2 uM after 10 mins measured per mg protein by HPLC coupled with radiodetection analysis; assay type: ADME, cell-based; details: cho-k1, 10 min
Method in brief: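 Transporter functionality check: 2 µM [3H]Gly-Sar was incubated for 10 min at 37°C, pH 6, in KH/MES buffer with CHO-PEPT1 versus CHO-K1 cells. Intracellular radioactivity in Triton X-100 lysates was expressed as pmol/mg protein (BCA). Six independent experiments, triplicate wells.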

[4] = Drug uptake in CHOK1 cells at 2 uM after 10 mins measured per mg protein by HPLC coupled with radiodetection analysis; assay type: ADME, cell-based, Cricetulus griseus; details: chinese hamster, cho-k1, 10 min
Method in brief: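 CHO-K1 cells given 2 μM [3H]Gly-Sar in KH buffer at pH 6 for 10 min at 37°C. Ice-cold PBS-BSA quench, then washes and Triton lysis. Scintillation counts expressed as pmol/mg protein (BCA). n=6 experiments.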

Drug uptake [1]: Active
Drug uptake [2]: tde
Drug uptake [3]: 182 pmol
Drug uptake [4]: 1.1 pmol
SMILES: CN(CC(=O)O)C(=O)CN [GLYCYLSARCOSINE] (H-Gly-[Sar]-OH)
